Blank lines part the entries; values can stand above or below the compound they belong to. Active and inactive are the calls of the source. The rule behind the calls is not given here.
Tests used:
[1] = biological target: Death-associated protein kinase 3 (Homo sapiens) (UniProt O43293); test: Inhibition of DAPK3 (unknown origin) assessed as residual enzyme activity at 10 uM by Ambit kinase binding assay relative to control
[2] = biological target: SRSF protein kinase 1 (Homo sapiens) (UniProt Q96SB4); test: Inhibition of SRPK1 (unknown origin) assessed as residual enzyme activity at 10 uM by Ambit kinase binding assay relative to control
[3] = biological target: Cyclin-dependent kinase 7 (Homo sapiens) (UniProt P50613); test: Inhibition of CDK7 (unknown origin) assessed as residual enzyme activity at 10 uM by Ambit kinase binding assay relative to control
[4] = biological target: Calcium/calmodulin-dependent protein kinase kinase 1 (Homo sapiens) (UniProt Q8N5S9); test: Inhibition of CAMKK1 (unknown origin) assessed as residual enzyme activity at 10 uM by Ambit kinase binding assay relative to control
[5] = biological target: Serine/threonine-protein kinase 38-like (Homo sapiens) (UniProt Q9Y2H1); test: Inhibition of NDR2 (unknown origin) assessed as residual enzyme activity at 10 uM by Ambit kinase binding assay relative to control
[6] = biological target: Serine/threonine-protein kinase RIO1 (Homo sapiens) (UniProt Q9BRS2); test: Inhibition of RIOK1 (unknown origin) assessed as residual enzyme activity at 10 uM by Ambit kinase binding assay relative to control
[7] = biological target: Myosin-IIIb (Homo sapiens) (UniProt Q8WXR4); test: Inhibition of MYO3B (unknown origin) assessed as residual enzyme activity at 10 uM by Ambit kinase binding assay relative to control
[8] = tested on: HeLa; test: Antiproliferative activity against human HeLa cells assessed as loss of clonal survival upto 10 uM incubated for 10 days by crystal violet staining based assay; assay type: functional, cell-based; details: time 10.0 day
In short: (§1)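 Colony outgrowth: cells plated at 200 cells per 60-mm dish, exposed to compound or DMSO vehicle and stained with crystal violet after 10 days. HCT116 grown in McCoy's 5A; A549 and HeLa in DMEM; hTERT-RPE1 in DMEM/F-12. All media had 10% FBS and penicillin/streptomycin, 37°C, 5% CO2. Quantified from 3 independent experiments, mean + SD, Student's t test.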

[9] = tested on: U2OS; test: Reversal of nocodazole-induced mitotic arrest in human U2OS cells assessed as Ser10 phosphorylated Histone H3-positive 4c population at 5 uM incubated for 16 hrs by flow cytometry (reference value: 94 %); assay type: functional
[10] = biological target: Insulin receptor-related protein (Homo sapiens, UniProt P14616); test: Binding affinity to INSRR (unknown origin) assessed as dissociation constant by Ambit kinase binding assay
[11] = biological target: Dual specificity protein kinase CLK1 (Homo sapiens, UniProt P49759); test: Binding affinity to CLK1 (unknown origin) assessed as dissociation constant by Ambit kinase binding assay
[12] = tested on: U2OS; test: Reversal of nocodazole-induced mitotic arrest in human U2OS cells assessed as decrease in cyclin B level at 10 uM incubated for 4 hrs in presence of MG132 by immunoblot analysis; assay type: functional, cell-based
[13] = tested on: U2OS; test: Initiation of anaphase in human U2OS cells expressing histone H2B-GFP at 10 uM measured for 20 mins by fluorescence time-lapse microscopy (reference value: 10 %); assay type: functional
In short: (§2)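 U2OS H2B-GFP cells were given DMSO or inhibitor and imaged by fluorescence time-lapse at 37°C, 5% CO₂, one frame every 2 min. NEBD-to-anaphase time was scored for 100 cells per population and plotted as cumulative percentage initiating anaphase.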

[14] = tested on: HeLa; test: Antiproliferative activity against human HeLa cells at 10 uM measured after 96 hrs in presence of Z-VAD-FMK by Syto60 staining based assay; assay type: functional, cell-based
[15] = tested on: U2OS; test: Induction of chromosome mis-segregation in human U2OS cells expressing histone H2B-GFP at 5 to 10 uM treated for 4 hrs followed by MG132 treatment for 30 to 60 mins and subsequent replacement of medium containing MG132 measured after 30 mins by immunofluoresence analysis; assay type: functional, cell-based; details: dose 5-10 µM, time 4.5-5 hrs
[16] = tested on: HCT-116; test: Cytotoxicity against human HCT-116 cells assessed as loss of cell viability at 5 to 10 uM incubated for 10 days by crystal violet staining based assay; assay type: functional; details: dose 5-10 µM, time 10.0 day; in short: as §1
[17] = tested on: U2OS; test: Reversal of nocodazole-induced mitotic arrest in human U2OS cells assessed as accumulation of 4N phosphorylated Histone H3-negative cells incubated for 16 hrs by flow cytometry; assay type: functional, cell-based; details: dose 5-10 µM
[18] = tested on: HeLa; test: Antiproliferative activity against human HeLa cells at 10 uM incubated for 4 days by Syto60 staining based assay; assay type: functional, cell-based; details: time 4.0 day
In short: (§3)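 Proliferation read by Syto60 nucleic acid stain fluorescence (excitation 635 nm, emission 695 nm) after treatment for up to 96 h. Each time point normalized to its DMSO control. Mean ± SD from 4 independent experiments. Cells kept at 37°C, 5% CO2 in 10% FBS-supplemented medium.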

[19] = tested on: U2OS; test: Reversal of paclitaxel-induced mitotic arrest in human U2OS cells assessed as Ser10 phosphorylated Histone H3-positive 4c population at 10 uM incubated for 16 hrs by flow cytometry (reference value: 25 %); assay type: functional
[20] = tested on: TERT-RPE1; test: Induction of aneuploidy in human TERT-RPE1 cells assessed as frequency of non-disjunction events per cell at 10 uM treated for 24 hrs by karyo-typing analysis (reference value: 0.1); assay type: functional
In short: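 Asynchronous cells were exposed to 10 μM compound for 24 h. Medium was then replaced with medium containing 100 ng/mL colcemid for 2 h to arrest cells in metaphase, after which cells were harvested and karyotyped.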

[21] = tested on: HCT-116; test: Induction of apoptosis in human HCT-116 cells assessed as increase in cleaved PARP level at 5 to 10 uM measured after 48 hrs by immunoblot analysis; assay type: functional, cell-based; details: dose 5-10 µM
[22] = Inhibition of Mps1 in Potoroo PTK2 cells expressing EyFP-tagged human Mad2 assessed as decrease in Mad2 recruitment to kinetochore at 10 uM incubated for 1 hr by fluorescence based imaging analysis relative to control; design: species or system Pt K2; details: Potorous tridactylus
In short: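 PtK2 (male Potorous tridactylus kidney) cells stably expressing human Mad2-EYFP, cultured in Advanced MEM with 2% FBS. Cells were pretreated 1 h with 10 μM inhibitor or DMSO, then given DMSO or nocodazole (200 ng·ml⁻¹). Time-lapse imaging ran at 37°C from NEBD. Kinetochore Mad2-EYFP density was background-corrected and normalized. N=20–29 cells; 95% CI; Student's t test.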

[23] = tested on: U2OS; test: Initiation of anaphase in human U2OS cells expressing histone H2B-GFP measured for 60 mins by fluorescence time-lapse microscopy; assay type: functional, cell-based; details: dose 5-10 µM; in short: as §2
[24] = tested on: HCT-116; test: Induction of apoptosis in human HCT-116 cells assessed as increase in cleaved PARP level at 5 to 10 uM measured for 24 to 48 hrs in presence of Z-VAD-FMK by immunoblot analysis; assay type: functional, cell-based; details: dose 5-10 µM, time 24-48 hrs
[25] = tested on: HCT-116; test: Cytotoxicity against human HCT-116 cells assessed as loss of clonal survival at 5 to 10 uM incubated for 10 days by crystal violet staining based assay; assay type: functional, cell-based; details: dose 5-10 µM, time 10.0 day; in short: as §1
[26] = tested on: U2OS; test: Antiproliferative activity against human U2OS cells at 10 uM incubated for 4 days by Syto60 staining based assay; assay type: functional, cell-based; details: time 4.0 day; in short: as §3
[27] = biological target: ALK tyrosine kinase receptor (Homo sapiens, UniProt Q9UM73); test: Binding affinity to ALK (unknown origin) assessed as dissociation constant by Ambit kinase binding assay

Chain of Dual specificity protein kinase CLK1 (P49759 whole entry): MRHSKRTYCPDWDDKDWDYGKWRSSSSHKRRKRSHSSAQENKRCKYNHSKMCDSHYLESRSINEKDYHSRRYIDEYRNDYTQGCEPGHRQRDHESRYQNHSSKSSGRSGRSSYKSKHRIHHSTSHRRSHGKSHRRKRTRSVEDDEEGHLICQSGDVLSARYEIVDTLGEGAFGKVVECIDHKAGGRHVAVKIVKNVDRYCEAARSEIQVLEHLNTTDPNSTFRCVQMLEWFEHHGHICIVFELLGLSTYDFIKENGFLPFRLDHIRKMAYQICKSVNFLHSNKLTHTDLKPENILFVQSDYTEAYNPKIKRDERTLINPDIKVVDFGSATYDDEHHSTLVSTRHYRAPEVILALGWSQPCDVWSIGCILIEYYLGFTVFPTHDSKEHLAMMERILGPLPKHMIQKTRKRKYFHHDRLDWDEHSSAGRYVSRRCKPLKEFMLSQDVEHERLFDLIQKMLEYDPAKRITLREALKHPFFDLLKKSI
Chain of Myosin-IIIb (Homo sapiens) (Q8WXR4 whole entry): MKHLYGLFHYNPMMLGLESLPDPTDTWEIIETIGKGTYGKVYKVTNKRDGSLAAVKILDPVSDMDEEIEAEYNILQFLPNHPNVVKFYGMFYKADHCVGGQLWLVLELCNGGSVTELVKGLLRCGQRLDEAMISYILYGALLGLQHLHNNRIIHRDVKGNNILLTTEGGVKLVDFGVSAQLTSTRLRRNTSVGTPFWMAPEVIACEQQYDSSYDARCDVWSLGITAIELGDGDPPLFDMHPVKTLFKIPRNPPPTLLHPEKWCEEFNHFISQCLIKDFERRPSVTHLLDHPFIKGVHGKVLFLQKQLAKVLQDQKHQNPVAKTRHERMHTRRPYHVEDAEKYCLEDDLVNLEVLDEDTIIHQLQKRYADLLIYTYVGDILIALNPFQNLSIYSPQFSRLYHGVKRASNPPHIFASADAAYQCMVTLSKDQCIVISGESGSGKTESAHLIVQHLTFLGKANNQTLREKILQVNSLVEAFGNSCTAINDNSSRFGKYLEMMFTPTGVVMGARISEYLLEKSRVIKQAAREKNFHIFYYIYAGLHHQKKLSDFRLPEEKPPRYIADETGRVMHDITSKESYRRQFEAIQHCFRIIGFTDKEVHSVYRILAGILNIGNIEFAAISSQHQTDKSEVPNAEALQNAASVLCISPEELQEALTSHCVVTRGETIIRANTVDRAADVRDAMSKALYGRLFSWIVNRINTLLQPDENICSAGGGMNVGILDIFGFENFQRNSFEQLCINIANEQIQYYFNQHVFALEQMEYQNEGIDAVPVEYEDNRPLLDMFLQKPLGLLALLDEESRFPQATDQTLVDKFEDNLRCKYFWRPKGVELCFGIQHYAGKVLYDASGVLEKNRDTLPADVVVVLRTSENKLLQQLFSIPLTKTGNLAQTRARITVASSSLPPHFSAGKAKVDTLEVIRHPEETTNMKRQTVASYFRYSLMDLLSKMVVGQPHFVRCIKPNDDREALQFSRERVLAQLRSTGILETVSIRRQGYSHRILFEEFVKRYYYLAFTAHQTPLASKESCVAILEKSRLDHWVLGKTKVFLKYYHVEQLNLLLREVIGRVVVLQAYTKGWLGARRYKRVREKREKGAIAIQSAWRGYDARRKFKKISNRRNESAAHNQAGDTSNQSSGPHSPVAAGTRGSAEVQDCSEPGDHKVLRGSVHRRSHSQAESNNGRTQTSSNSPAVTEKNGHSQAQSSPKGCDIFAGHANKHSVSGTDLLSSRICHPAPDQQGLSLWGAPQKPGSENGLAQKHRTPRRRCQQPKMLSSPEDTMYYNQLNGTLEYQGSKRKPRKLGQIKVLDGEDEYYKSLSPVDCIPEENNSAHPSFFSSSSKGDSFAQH
Chain of Serine/threonine-protein kinase RIO1 (Homo sapiens) (Q9BRS2 whole entry): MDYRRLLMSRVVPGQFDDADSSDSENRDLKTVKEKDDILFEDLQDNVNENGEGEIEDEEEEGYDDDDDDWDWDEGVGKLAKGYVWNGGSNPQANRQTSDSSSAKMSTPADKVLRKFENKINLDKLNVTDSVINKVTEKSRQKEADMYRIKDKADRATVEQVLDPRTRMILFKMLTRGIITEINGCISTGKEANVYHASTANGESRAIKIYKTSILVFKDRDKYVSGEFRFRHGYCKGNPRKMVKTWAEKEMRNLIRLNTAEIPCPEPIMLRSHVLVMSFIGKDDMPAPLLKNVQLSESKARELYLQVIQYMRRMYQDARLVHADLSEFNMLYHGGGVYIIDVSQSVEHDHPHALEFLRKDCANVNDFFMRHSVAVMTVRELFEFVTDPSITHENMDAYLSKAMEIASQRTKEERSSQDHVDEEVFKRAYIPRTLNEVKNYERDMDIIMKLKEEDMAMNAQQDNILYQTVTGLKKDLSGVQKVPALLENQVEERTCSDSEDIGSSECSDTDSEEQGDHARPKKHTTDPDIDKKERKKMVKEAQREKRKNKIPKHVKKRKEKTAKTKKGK
Chain of SRSF protein kinase 1 (Homo sapiens) (Q96SB4 whole entry): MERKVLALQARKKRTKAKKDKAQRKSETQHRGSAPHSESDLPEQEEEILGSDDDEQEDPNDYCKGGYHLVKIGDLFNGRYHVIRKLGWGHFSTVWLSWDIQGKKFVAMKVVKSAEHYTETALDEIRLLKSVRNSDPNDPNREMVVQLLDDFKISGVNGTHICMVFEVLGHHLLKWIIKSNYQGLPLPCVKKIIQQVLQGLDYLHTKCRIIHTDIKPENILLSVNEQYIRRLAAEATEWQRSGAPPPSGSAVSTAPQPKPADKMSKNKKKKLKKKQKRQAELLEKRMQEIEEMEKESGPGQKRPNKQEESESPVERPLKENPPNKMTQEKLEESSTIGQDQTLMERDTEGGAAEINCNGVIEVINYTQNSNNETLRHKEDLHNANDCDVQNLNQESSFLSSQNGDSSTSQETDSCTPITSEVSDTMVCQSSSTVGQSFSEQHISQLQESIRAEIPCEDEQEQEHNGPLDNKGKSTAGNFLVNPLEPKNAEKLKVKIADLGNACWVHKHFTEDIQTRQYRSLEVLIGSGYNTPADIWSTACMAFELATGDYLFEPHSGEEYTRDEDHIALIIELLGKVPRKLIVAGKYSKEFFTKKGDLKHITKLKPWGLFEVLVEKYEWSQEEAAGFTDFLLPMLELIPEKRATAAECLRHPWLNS
Chain of Death-associated protein kinase 3 (Homo sapiens) (O43293 whole entry, looked up): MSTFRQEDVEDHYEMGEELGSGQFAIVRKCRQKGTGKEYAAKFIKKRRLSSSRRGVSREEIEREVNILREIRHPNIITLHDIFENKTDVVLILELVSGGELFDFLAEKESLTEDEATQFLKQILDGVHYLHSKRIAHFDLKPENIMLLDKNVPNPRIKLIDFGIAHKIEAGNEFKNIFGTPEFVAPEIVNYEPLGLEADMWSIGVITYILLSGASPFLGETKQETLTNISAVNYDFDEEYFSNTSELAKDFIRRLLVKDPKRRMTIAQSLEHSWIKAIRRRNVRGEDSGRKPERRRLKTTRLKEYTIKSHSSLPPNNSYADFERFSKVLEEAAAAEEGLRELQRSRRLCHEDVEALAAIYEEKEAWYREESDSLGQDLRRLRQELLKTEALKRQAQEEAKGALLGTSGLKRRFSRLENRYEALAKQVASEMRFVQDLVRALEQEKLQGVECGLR
Chain of Cyclin-dependent kinase 7 (Homo sapiens) (P50613 whole entry): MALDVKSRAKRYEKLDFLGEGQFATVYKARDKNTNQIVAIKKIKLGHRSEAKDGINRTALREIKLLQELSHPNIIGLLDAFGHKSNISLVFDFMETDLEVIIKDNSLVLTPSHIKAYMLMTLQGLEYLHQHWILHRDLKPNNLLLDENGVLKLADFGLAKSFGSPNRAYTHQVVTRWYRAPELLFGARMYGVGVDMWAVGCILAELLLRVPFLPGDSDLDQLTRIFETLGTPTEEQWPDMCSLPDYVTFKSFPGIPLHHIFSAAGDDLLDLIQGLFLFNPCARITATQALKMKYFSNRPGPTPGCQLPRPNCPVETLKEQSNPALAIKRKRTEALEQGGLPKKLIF
Chain of Serine/threonine-protein kinase 38-like (Homo sapiens) (Q9Y2H1 2-464 limits assumed): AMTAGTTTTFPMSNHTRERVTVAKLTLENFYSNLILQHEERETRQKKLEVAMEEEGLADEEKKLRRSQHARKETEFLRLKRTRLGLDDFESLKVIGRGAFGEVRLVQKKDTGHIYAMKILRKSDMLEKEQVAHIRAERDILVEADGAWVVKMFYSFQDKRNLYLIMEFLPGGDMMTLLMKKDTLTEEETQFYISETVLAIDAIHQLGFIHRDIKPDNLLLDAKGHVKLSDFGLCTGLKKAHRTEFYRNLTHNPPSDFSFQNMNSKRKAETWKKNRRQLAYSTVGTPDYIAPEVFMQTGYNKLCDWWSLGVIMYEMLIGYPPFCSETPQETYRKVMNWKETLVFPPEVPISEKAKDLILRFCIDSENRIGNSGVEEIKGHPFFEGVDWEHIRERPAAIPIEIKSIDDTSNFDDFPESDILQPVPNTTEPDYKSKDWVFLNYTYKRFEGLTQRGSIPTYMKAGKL
Chain of Calcium/calmodulin-dependent protein kinase kinase 1 (Homo sapiens) (Q8N5S9 whole entry, looked up): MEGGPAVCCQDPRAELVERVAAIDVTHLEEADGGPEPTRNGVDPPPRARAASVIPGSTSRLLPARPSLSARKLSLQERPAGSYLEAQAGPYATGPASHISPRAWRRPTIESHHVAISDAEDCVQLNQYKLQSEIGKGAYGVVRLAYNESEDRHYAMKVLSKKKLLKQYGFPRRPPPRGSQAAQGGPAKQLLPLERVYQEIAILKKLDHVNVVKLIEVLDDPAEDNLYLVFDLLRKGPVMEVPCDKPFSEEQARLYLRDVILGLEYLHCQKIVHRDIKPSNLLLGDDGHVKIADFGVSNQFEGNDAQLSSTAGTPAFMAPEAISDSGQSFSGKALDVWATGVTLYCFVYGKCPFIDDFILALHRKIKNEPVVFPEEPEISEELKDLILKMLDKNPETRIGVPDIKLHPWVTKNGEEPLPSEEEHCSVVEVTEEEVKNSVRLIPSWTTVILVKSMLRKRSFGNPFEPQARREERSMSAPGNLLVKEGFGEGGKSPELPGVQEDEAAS

Activity [2]: 32%
Activity [3]: 26%
Activity [4]: 10%
Activity [5]: 28%
Activity [6]: 10%
SMILES: O=C1c2ccccc2-c2n[nH]c3cccc1c23
Activity [1]: 3.2%

Activity [7]: 28%
Kd [10]: 1200 nM
Kd [11]: 1900 nM
Kd [27]: 21 nM
SMILES: COc1cc(N2CCC(O)CC2)ccc1Nc1cc(Nc2ccccc2S(=O)(=O)C(C)C)c2cc[nH]c2n1
Activity [8]: Active
Activity [9]: 8%
Activity [12]: inactive
Activity [13]: ~100%
Activity [14]: Active
Activity [15]: Active
Activity [16]: Active
Activity [17]: Dose-Dependent Effect
Activity [18]: Active
Activity [19]: 1%
Activity [20]: 3.3
Activity [21]: Active
inhibition at 10 µM [22]: 80%
Activity [23]: Dose-Dependent Effect
Activity [24]: inactive
Activity [25]: Active
Activity [26]: Active

Source: ChEMBL document CHEMBL5705891, “Small-molecule kinase inhibitors provide insight into Mps1 cell cycle function” (Nat Chem Biol, 2010)
